Assay results pooled from the literature.
Each line is one published result; the experiments were not run side by side.
Method: competition with immobilised ligand
JAK3 JH1: Tyrosine-protein kinase JAK3, JH1 (JAK3, Homo sapiens, UniProt P52333)
JAK3: Tyrosine-protein kinase JAK3 (JAK3, Homo sapiens, UniProt P52333)

Structure (SMILES)	target	assay	setting	remaining binding [%]
O=C(Nc1c[nH]nc1C(=O)NC1CCNCC1)c1cc(F)cc(F)c1	JAK3 JH1	binding	1 µM	100
COc1cnc(Nc2cccc(S(N)(=O)=O)c2)nc1N1CCN(c2ccccc2)C(=O)C1	JAK3 JH1	binding	1 µM	16
C=CC(=O)N1CCC(C(=O)NCC(=O)N2CCN(c3nc(-c4cnc(N)nc4C(F)F)nc(N4CCOCC4)n3)CC2)CC1	JAK3 JH1	binding	1 µM	88
Nc1ncc2c(n1)-c1c([nH]c3ccc(C#CC4CC4)cc13)CCCC2	JAK3 JH1	binding	1 µM	80
COc1ccnn2ncc(-c3ccnc(N(C)C)n3)c12	JAK3 JH1	cell-free assay	1 µM	94
FC(F)(F)Oc1cccc(-c2cnc3ccc(-c4ccncc4)nn23)c1	JAK3 JH1	cell-free assay	5 µM	23
Nc1c(C(=O)NCc2ccc(C(=O)NCCCC3CCCCC3)cc2)cnn1-c1ccccc1	JAK3 JH1	cell-free assay	0.1 µM	100
c1cncc(-c2cccc(Nc3nccc(NC4CCCCC4)n3)c2)c1	JAK3 JH1	binding	10 µM	6.4
CNC(=O)[C@@H]1CC[C@@H](n2c(-c3ccc4cnccc4c3)nc3ccc(C(=O)NCc4cccc(C(N)=O)c4)cc32)C1	JAK3 JH1	binding	1 µM	100
CC(=O)N1CCC(c2ccc(C(=O)NC(=N)N)cc2C(F)(F)F)CC1	JAK3 JH1	cell-free assay	1 µM	100
N[C@@H]1CCN(c2nccc(-c3cnn4ncccc34)n2)C1	JAK3 JH1	cell-free assay	1 µM	100
Cc1cnc(Nc2ccc(C(=O)N3CCC(N4CCCC4)CC3)cc2)nc1-c1cc2ccccc2s1	JAK3 JH1	binding	1 µM	0
C[C@@H]1CN(c2ccc3ncc(-c4ccc5[nH]nc(C6CC6)c5c4)n3n2)C[C@H](C)O1	JAK3	binding	50 nM	76
F[C@@H]1CCN(c2nccc(-c3cnn4ncccc34)n2)C1	JAK3 JH1	cell-free assay	1 µM	100
CC1=C(C#N)C(c2ccc3c(c2)c(NC(=O)c2ccccc2C)nn3C)C(C#N)=C(C)N1	JAK3 JH1	cell-free assay	1 µM	83
O=C(c1ccc(Nc2ncc(Cl)c(-c3cc4ccccc4s3)n2)cc1)N1CCC(N2CCCC2)CC1	JAK3 JH1	binding	1 µM	0
CNC(=O)c1ccc(Nc2ncc(C(F)(F)F)c(NCc3nccnc3N(C)S(C)(=O)=O)n2)cc1	JAK3	binding	1 µM	8.2
CN(C)c1nccc(-c2cnc3ncccn23)n1	JAK3 JH1	cell-free assay	1 µM	93
Cc1noc([C@H]2C[C@@H](c3ccc(C(F)(F)F)cc3)CN(C(=O)N3CCS(=O)(=O)C3)C2)n1	JAK3 JH1	cell-free assay	1 µM	100
COC(=O)Nc1nc2ccc(C(=O)c3ccccc3)cc2[nH]1	JAK3	cell-free assay	10 µM	29
CS(=O)(=O)NCC[C@H](NC(=O)c1cncc2c1cnn2-c1ccc(F)cc1)c1ccnc(S(C)(=O)=O)c1	JAK3 JH1	cell-free assay	1 µM	100
O=C(c1ccc(Nc2nccc(-c3cc4ccccc4s3)n2)cc1)N1CCC(N2CCCC2)CC1	JAK3 JH1	binding	1 µM	0.4
